These results are taken from ChEMBL document CHEMBL4811274, “Epo-C12 inhibits peroxiredoxin 1 peroxidase activity” (Bioorg Med Chem, 2021).

Assay [1] deals with BALL-1. In words: Cytotoxicity against human BALL-1 cells assessed as reduction in cell viability incubated for 24 hrs by WST-8 assay. The format is functional, cell-based. The following applies: BALL-1, 24 h. The procedure, abridged: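 BALL-1 cells (RPMI 1640, 10% FBS, 37 °C, 5% CO2) seeded at 10,000 cells/well, exposed to a concentration range for 24 h, 0.1% DMSO. WST-8 reagent added, 2 h at 37 °C, absorbance 450 nm. Growth inhibition taken as sample/control absorbance ratio; IC50 reported as mean ± SD.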
A general note: Tetrazolium dyes change colour on reduction, which living cells bring about.

For assay [2], the target named is Peroxiredoxin-1 (Homo sapiens) (UniProt Q06830). In words: Retention of chaperone activity of oxidized Prx1 (unknown origin) assessed as decrease in heat-induced citrate synthase aggregation at 25 uM incubated for 20 mins by light scattering assay.
Assay [3] has the same target. In words: Inhibition of recombinant Prx1 (unknown origin) assessed as reduction in peroxidase activity at 50 uM incubated for 30 mins followed by H2O2 addition and measured after 20 mins by PEROXsay assay kit method relative to control; values are per cent of control. Conditions: time 50.0 min.
The target is the same in assay [4]. As to the kind of experiment: Binding affinity to recombinant wild type Prx1 (unknown origin) expressed in human HEK293T cells at 1 uM incubated for 20 hrs by Western blot analysis. (A western blot detects proteins with antibodies after separation by electrophoresis.)
For assay [5], the system named is BALL-1. In words: Induction of apoptosis in human BALL-1 cells at 5 uM pretreated with GSH for 1.5 hrs followed by compound addition and measured after 24 hrs by annexin-V-FITC and PI staining based flow cytometry analysis. The format is functional, cell-based. The procedure, abridged:
(§1)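 BALL-1 cells (2×10⁵) pretreated 1.5 h at 37 °C with DMSO, 250 μM DTT, 1.5 mM GSH or 250 μM NAC, then ±5 μM compound for 24 h. Stained with annexin V-FITC (HEPES–NaOH/NaCl/CaCl2 buffer pH 7.4, 10 min), then 2 μg/mL PI; flow cytometry. Late apoptotic (annexin V+/PI+) percentage; octuplicate, mean ± SD, Tukey HSD.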
(In general: Flow cytometry measures light scatter and fluorescence of single cells or particles in a stream.)

The subject of assay [6] is BALL-1. As to the kind of experiment: Induction of ROS production in human BALL-1 cells incubated for 30 mins by DCFH-DA staining based flow cytometry analysis. The following applies: dose 1-10 µM. The format is functional, cell-based. The procedure, abridged: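 Cells (2×10⁵) loaded with 10 μM DCFH-DA for 10 min, then exposed to 1, 5 or 10 μM compound, DMSO vehicle, or 50 μM H2O2 for 30 min. Pellets resuspended in PBS; DCF fluorescence by flow cytometry (ex 488/em 530 nm). Fluorescence normalized to control; mean of two independent measurements, error as range.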

In assay [7] the test system is BALL-1. As to the kind of experiment: Induction of apoptosis in human BALL-1 cells at 5 uM pretreated with DTT for 1.5 hrs followed by compound addition and measured after 24 hrs by annexin-V-FITC and PI staining based flow cytometry analysis. The assay is classed as functional, cell-based. The method in brief: as §1
Assay [8] relates to BALL-1. As to the kind of experiment: Induction of apoptosis in human BALL-1 cells at 5 uM pretreated with NAC for 1.5 hrs followed by compound addition and measured after 24 hrs by annexin-V-FITC and PI staining based flow cytometry analysis. The format is functional, cell-based. The method in brief:
as §1

Molecules are shown by their SMILES. Active and inactive are the calls of the source. The calls are words filed in the database; no cut-off is given here.

Chain of Peroxiredoxin-1 (Homo sapiens) (Q06830 whole entry, looked up): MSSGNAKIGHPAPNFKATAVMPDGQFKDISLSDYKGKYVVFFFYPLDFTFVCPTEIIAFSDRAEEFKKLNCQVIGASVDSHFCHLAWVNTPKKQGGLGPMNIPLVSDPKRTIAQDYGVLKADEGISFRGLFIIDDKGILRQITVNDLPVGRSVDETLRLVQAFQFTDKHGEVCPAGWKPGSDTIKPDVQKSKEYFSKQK

As usually defined, the IC50 is the point on the concentration scale where inhibition reaches its midpoint. In general, residual activity refers to the activity still measured, relative to the control. Regarding `[O-][n+]1c(CBr)c(CBr)[n+]([O-])c2ccccc21`, the half-inhibitory concentration (IC50) in the assay with BALL-1 [1] turned out to be 1.05 µM. In assay [2], the outcome was Active. In addition, the residual activity in assay [3] came out at 33%.

As for `CC1(O)NC(=O)[C@@]2(C(=O)CCCCCCCCCCCNC(=O)CCCC[C@@H]3SC[C@@H]4NC(=O)N[C@@H]43)O[C@@H]12` (stereo partly specified), the result in assay [4] was Active.

For `CCCCCCCCCCCC(=O)[C@]12O[C@H]1C(C)(O)NC2=O` (stereo partly specified), the result in the assay with BALL-1 [5], with BALL-1 [7] and in the assay on BALL-1 [8] was inactive. The Activity entry in the assay with BALL-1 [6] was “Dose-Dependent Effect”. The IC50 in the assay with BALL-1 [1] is 4.41 µM. The outcome in assay [2] was Active. The residual activity in assay [3] was 56%.
